Data set [1] relates to dengue virus type 2. The experiment in a line: Antiviral activity against Dengue virus 2 NGC infected in human A549 cells by CFI assay. In kind it is functional, organism-based. A digest of the protocol: (§1)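 CFI assay: A549 cells seeded 2 × 10^4/well, infected next day (MOI 0.3 for DENV-2) with compound-virus mixture for 1 h, then refed with compound-containing medium. On day 2 cells were methanol-fixed at 4°C and intracellular E protein detected by ELISA (4G2 primary, HRP anti-mouse secondary). EC50 is the average of two independent experiments.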

For data set [2], the system named is dengue virus type 1. The data set is described as follows: Antiviral activity against Dengue virus 1 MY10245 infected in human A549 cells by CFI assay. The data set is classed as functional, organism-based. A digest of the protocol: as §1
The subject of data set [3] is dengue virus type 2. The experiment in a line: Antiviral activity against Dengue virus 2 MY10340 infected in human A549 cells by CFI assay. In kind it is functional, organism-based. The method, boiled down: as §1
Data set [4] relates to dengue virus type 3. The experiment in a line: Antiviral activity against Dengue virus 3 MY22366 infected in human A549 cells by CFI assay. In kind it is functional, organism-based. A digest of the protocol: as §1
The subject of data set [5] is dengue virus type 4. The experiment in a line: Antiviral activity against Dengue virus 4 MY22713 infected in human A549 cells by CFI assay. In kind it is functional, organism-based. The method, boiled down: as §1
Data set [6] deals with dengue virus type 2. The data set is described as follows: Antiviral activity against Dengue virus 2 NGC infected in human PBMC cells by plaque assay. The data set is classed as functional, organism-based.
The subject of data set [7] is dengue virus type 2. The experiment in a line: Antiviral activity against Dengue virus 2 TSV01 infected in AG129 mouse assessed as reduced viremia by 25 mg/kg, po BID for 3 days measured on day 4 by plaque assay. The data set is classed as functional. A digest of the protocol: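 AG129 mice (lacking IFN-α/β and IFN-γ receptors) were inoculated i.p. with 2 × 10^6 PFU DENV-2 in 0.4 ml. Immediately afterwards, 0.2 ml compound in ethanol-PEG-D5W (10:30:60) was given by oral gavage twice daily for 3 days. Day-4 blood viremia was measured by plaque assay; 6 or 8 mice per group.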

For data set [8], the system named is A549. The data set is described as follows: Cytotoxicity against human A549 cells up to 12.5 uM after 48 hrs by MTT assay. In kind it is functional, cell-based. On the technique in general: Tetrazolium dyes change colour on reduction, which living cells bring about.
Data set [9] concerns A549. The experiment in a line: Cytotoxicity against human A549 cells at >= 25 uM after 48 hrs by MTT assay. In kind it is cell-based. The settings on record: a549, 48 h.
Data set [10] can be described thus: Cmax in CD-1 mouse at 25 mg/kg, po by LC-MS-MS analysis. In kind it is ADME, organism-based. Further details: dose 25 mg/kg, route oral. The settings on record: in vivo. A digest of the protocol:
(§2)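 Female CD-1 mice dosed orally at 25 mg/kg, formulated at 2.5 mg/ml in 0.1 N HCl (1.5 equimolar), pH 3.5 with NaOH, topped off with 100 mM citrate pH 3.5. Blood taken from three animals per time point, 0.08–24 h. Plasma acetonitrile-methanol-acetic acid extract analysed by LC-MS-MS (LLOQ 9.2 ng/ml). Mean profile fitted noncompartmentally; F from dose-corrected p.o./i.v. AUC.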

Data set [11] in a line: Tmax in CD-1 mouse at 25 mg/kg, po by LC-MS-MS analysis. The data set is classed as ADME, organism-based. Further details: dose 25 mg/kg, route oral. The settings on record: in vivo. A digest of the protocol: as §2
Data set [12] relates to Mus musculus. The experiment in a line: AUC (0 to infinity) in CD-1 mouse at 25 mg/kg, po by LC-MS-MS analysis. In kind it is ADME, organism-based, Plasma. Further details: time infinity, dose 25 mg/kg, route oral. The settings on record: in vivo. A digest of the protocol:
as §2

The nature of data set [13]: Oral bioavailability in CD-1 mouse at 25 mg/kg by LC-MS-MS analysis. In kind it is ADME, organism-based. The settings on record: in vivo. A digest of the protocol: as §2
Data set [14] in a line: Volume of distribution in CD-1 mouse at 5 mg/kg, iv by LC-MS-MS analysis. The data set is classed as ADME, organism-based. Further details: dose 5 mg/kg, route intravenous. The note with it: in vivo. The method, boiled down:
(§3)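 Female CD-1 mice, single i.v. injection of 5 mg/kg (1 mg/ml) in pH 3.5 HCl/citrate formulation. Blood from three animals at 0.02–24 h; heparinized plasma extracted and quantified by LC-MS-MS (LLOQ 9.2 ng/ml). Noncompartmental analysis of the mean concentration-time profile.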

The nature of data set [15]: Clearance in CD-1 mouse at 5 mg/kg, iv by LC-MS-MS analysis. In kind it is ADME, organism-based. Further details: dose 5 mg/kg, route intravenous. The settings on record: in vivo. A digest of the protocol: as §3
Data set [16] can be described thus: Half life in CD-1 mouse at 5 mg/kg, iv by LC-MS-MS analysis. The data set is classed as ADME, organism-based. Set-up: dose 5 mg/kg, route intravenous. The note with it: in vivo. The method, boiled down: as §3
Data set [17] can be described thus: Cmax in Wistar rat at 24.8 mg/kg, po by LC-MS-MS analysis. In kind it is ADME, organism-based. Set-up: dose 24.8 mg/kg, route oral. The note with it: in vivo. The method, boiled down:
(§4)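 Female Wistar rats, fasted overnight until 4 h post-dose, given 24.8 mg/kg orally in pH 3.5 HCl/citrate solution. Serial blood sampling from groups of three, 0.17–48 h. Plasma quantified by LC-MS-MS (LLOQ 9.2 ng/ml). Noncompartmental fit of mean profile; bioavailability from dose-corrected AUC ratio versus i.v.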

Data set [18] is described as follows: Tmax in Wistar rat at 24.8 mg/kg, po by LC-MS-MS analysis. The data set is classed as ADME, organism-based. Set-up: dose 24.8 mg/kg, route oral. The note with it: in vivo. A digest of the protocol: as §4
The subject of data set [19] is Rattus norvegicus. The experiment in a line: AUC (0 to infinity) in Wistar rat at 24.8 mg/kg, po by LC-MS-MS analysis. The data set is classed as ADME, organism-based, Plasma. Set-up: time infinity, dose 24.8 mg/kg, route oral. The note with it: in vivo. A digest of the protocol: as §4
The nature of data set [20]: Oral bioavailability in Wistar rat at 24.8 mg/kg by LC-MS-MS analysis. The note with it: in vivo. In kind it is ADME, organism-based. A digest of the protocol: as §4
Data set [21] can be described thus: Volume of distribution at steady state Wistar rat at 5.9 mg/kg, iv by LC-MS-MS analysis. The data set is classed as ADME, organism-based. Set-up: dose 5.9 mg/kg, route intravenous. The note with it: in vivo, read-out: Vdss. A digest of the protocol:
(§5)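 Female Wistar rats given 5.9 mg/kg i.v. in pH 3.5 HCl/citrate formulation. Serial blood from groups of three rats, 0.17–48 h. Heparinized plasma extracted with acetonitrile-methanol-acetic acid, LC-MS-MS quantification (LLOQ 9.2 ng/ml); noncompartmental analysis of mean profile.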

Data set [22] is described as follows: Clearance in Wistar rat at 5.9 mg/kg, iv by LC-MS-MS analysis. The data set is classed as ADME, organism-based. Set-up: dose 5.9 mg/kg, route intravenous. The settings on record: in vivo. The method, boiled down: as §5
Data set [23] is described as follows: Half life in Wistar rat at 5.9 mg/kg, iv by LC-MS-MS analysis. The data set is classed as ADME, organism-based. Further details: dose 5.9 mg/kg, route intravenous. The note with it: in vivo. The method, boiled down: as §5
The test system of data set [24] is dengue virus type 2. The experiment in a line: Antiviral activity against Dengue virus 2 NGC infected in human A549 cells after 2 days by CFI assay in presence of 40 mg/ml human serum albumin. In kind it is functional, organism-based. The settings on record: A549, 48 h. A digest of the protocol:
(§6)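 Modified CFI: A549 cells infected with DENV-2 New Guinea C (MOI 0.3) for 1 h without compound. Inoculum then replaced with medium containing compound dilutions plus the stated HSA and/or AGP. On day 2, cells methanol-fixed and intracellular E protein detected by ELISA (4G2 primary, HRP anti-mouse secondary); EC50 derived.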

Data set [25] deals with dengue virus type 2. The experiment in a line: Antiviral activity against Dengue virus 2 NGC infected in human A549 cells after 2 days by CFI assay in presence of 2 mg/ml alpha-1-acid glycoprotein. In kind it is functional, organism-based. The settings on record: A549, 48 h. The method, boiled down:
as §6

Data set [26] has as its system dengue virus type 2. The experiment in a line: Antiviral activity against Dengue virus 2 NGC infected in human A549 cells after 2 days by CFI assay in presence of 40 mg/ml human serum albumin and 2 mg/ml alpha-1-acid glycoprotein. The data set is classed as functional, organism-based. The settings on record: A549, 48 h. A digest of the protocol: as §6
In data set [27] the test system is A549. The experiment in a line: Cytotoxicity against human A549 cells up to 25 uM after 48 hrs by MTT assay. The data set is classed as functional, cell-based.

These results are taken from ChEMBL document CHEMBL1629704, “Inhibition of dengue virus by an ester prodrug of an adenosine analog” (Antimicrob Agents Chemother, 2010).

Broadly, the EC50 is the concentration giving half of the maximal effect. `C#C[C@@]1(O)[C@H](O)[C@@H](CO)O[C@H]1n1ccc2c(N)ncnc21`: the EC50 in [1] is 1640 nM; in data set [2], 2610 nM; in data set [3], 1120 nM; in data set [4], 460 nM; in data set [5], 0.7 µM; in [6], 580 nM. For the same compound, in data set [7], the “fold change (FC)” value worked out at 10.
As a reminder, the Cmax is the maximum level reached in the sampled fluid or tissue. A word on the Tmax: it is the time from dosing to the highest level. As usually defined, the AUC is the area under the concentration-time curve, a measure of exposure. Read a low AUC as less exposure. The bioavailability is the share of a dose that reaches the circulation, judged against a reference dose that is usually intravenous. Low values mean poor availability, high ones good availability. The clearance is the rate of elimination divided by the concentration. A high value points to a high capacity for elimination. What is called half-life is the time needed for the level to fall by half in the phase considered. A low value points to fast loss. For the compound `C#C[C@@]1(O)[C@H](O)[C@@H](CO)O[C@H]1n1cc(C(N)=O)c2c(N)ncnc21`, the Activity entry in data set [8] was “Not toxic”; in data set [9], “Non-toxic”; in [27] it was “Not toxic”. Moreover, the EC50 came out at 2610 nM in data set [1]; 2270 nM in [2]; 1620 nM in data set [3]; 1940 nM in data set [4]; 6.99 µM in data set [5]; 5000 nM in data set [6]. The results for the EC50 in data set [24], in data set [25] and in data set [26] were 4.76 µM, 2520 nM and 4.64 µM, respectively. For the same compound, the Cmax in data set [10] and in data set [17] was 270 nM each time. The results for the Tmax in [11] and in data set [18] were 1 h and 10.2 min, respectively. The figures for the AUC in data set [12] and in data set [19] were 0.42 µM·h and 3.15 µM·h, respectively. For the same compound, the bioavailability in [13] is 1%; in data set [20], 2%. In addition, the Vd in data set [14] is 0.26 L/kg; in [21], 2.71 L/kg. In addition, the clearance was 21.9 mL/min/kg in [15] and 8.98 mL/min/kg in [22]. Besides, the results for the half-life in data set [16] and in data set [23] were 78.6 min and 500 min, respectively.
